High-throughput results deposited in PubChem BioAssay by The Scripps Research Institute Molecular Screening Center.
Hits are enriched below; roughly 4.6% of the tested compounds scored in any of these assays.
OX1R antag-1 – antagonists of human orexin 1 receptor (OX1R); Orexin/Hypocretin receptor type 1 (Homo sapiens), O43613; OX1R-expressing cells, FRET antagonist read-out; inhibition, % at 6.6 µM; 1.8% of 330,000 active; in the data active means inhibition mostly above about 38%, no sharp cut-off; inactive means mostly below about 40%
TAAR1 ag – human TAAR1 agonists, primary screen, Fluo-8 calcium fluorescence, CHO RD-HGA16 cells. vehicle wells 0%, saturating PEA agonist 100%. activation, % at 3 µM. Trace amine-associated receptor 1 (Homo sapiens), Q96RJ0. 0.99% of 360,000 active. AID 624467, 2012;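 active means activation above the mean activation of all test compounds in the run plus 3 SD, cut at about 38% in these data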
Target sequence (Q96RJ0 whole entry, looked up): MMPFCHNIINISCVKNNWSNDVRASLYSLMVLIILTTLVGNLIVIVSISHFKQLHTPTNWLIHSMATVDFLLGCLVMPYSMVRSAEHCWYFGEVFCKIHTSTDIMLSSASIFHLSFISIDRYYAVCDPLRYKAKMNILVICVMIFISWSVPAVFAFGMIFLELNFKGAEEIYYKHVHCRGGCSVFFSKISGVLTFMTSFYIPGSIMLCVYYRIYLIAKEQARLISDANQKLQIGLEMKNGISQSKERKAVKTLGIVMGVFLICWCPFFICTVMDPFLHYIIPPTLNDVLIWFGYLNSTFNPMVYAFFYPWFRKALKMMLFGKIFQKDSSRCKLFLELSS
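Assay system – CHO-derived RD-HGA16 cells with stable Gα16 and human TAAR1 · Compound dosing – one-point dosing at 3 µM (nominal) · Incubation – 17-24 h seeding, 75 min 37 °C dye, 30 min RT · Measured by – kinetic Fluo-8 calcium fluorescence · Control set – DMSO vehicle as 0%, PEA at EC100 as 100% · Repeats – single well for each compound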
OX1R antag-2 – OX1R (HCRTR1) antagonists, primary screen, fluorescence, CHO/OX1R cells, Fluo-8 calcium, orexin A; Orexin/Hypocretin receptor type 1 (Homo sapiens), O43613; Fluo-8 calcium fluorescence; inhibition, % at 5 µM; 0.43% of 330,000 active;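 active means inhibition above its plate's threshold, mean inhibition of all tested compounds on the plate plus 3 SD, cut at about 37% in these data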
GPR7 antagonist – GPR7 receptor antagonists, primary screen, cell-based, fluorescence, single concentration; Neuropeptides B/W receptor type 1 (Homo sapiens), P48145; GPR7-expressing cells, fluorescence antagonist assay; inhibition, % at 4.4 µM; 1.1% of 290,000 active; AID 1861, 2009; in the data active means inhibition above about 16%, passing the limit was not always enough;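 further: cells stimulated with the agonist NPW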
Target sequence (P48145 whole entry, looked up): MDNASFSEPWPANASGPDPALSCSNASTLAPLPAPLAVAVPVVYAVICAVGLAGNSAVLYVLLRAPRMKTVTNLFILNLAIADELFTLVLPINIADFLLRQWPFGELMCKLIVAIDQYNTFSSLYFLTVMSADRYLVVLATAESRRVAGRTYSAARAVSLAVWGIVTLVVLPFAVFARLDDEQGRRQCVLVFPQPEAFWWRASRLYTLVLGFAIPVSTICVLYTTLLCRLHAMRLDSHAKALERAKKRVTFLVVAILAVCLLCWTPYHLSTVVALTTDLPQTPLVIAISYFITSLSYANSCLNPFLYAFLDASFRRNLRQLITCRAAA
CHO parental Ca – ATP-evoked calcium signal inhibitors, parental CHO, primary screen, counter-screen for OX1R antagonist project, cell-based, fluorescence, Fluo-8 calcium dye | parental CHO-K1, ATP-induced calcium, Fluo-8 fluorescence | 0.63% of 330,000 active | inhibition, % at 5.6 µM | AID 463079, 2010;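 active means inhibition above that plate's mean sample inhibition plus 3 SD, cut at about 26% in these data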
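Test system: untransfected parental CHO cell line; also added: ATP stimulus; dosing: 5.6 µM, single dose; signal: calcium-sensitive Fluo-8 fluorescence; measure: percent inhibition of ATP-evoked calcium rise, normalized to controls; benchmarks: low control ATP plus DMSO, high control DMSO only; replication: one well per compound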
TAAR1 antagonist – human TAAR1 antagonists, primary screen, Fluo-8 calcium fluorescence, CHO RD-HGA16 cells. antagonist. inhibition, % at 3 µM. 1.5% of 360,000 active. AID 624466, 2012;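 active means inhibition above a per-plate cutoff, the mean inhibition of test compounds on that plate plus 3 SD, cut at about 49% in these data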
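Test system: CHO RD-HGA16 cells bearing hTAAR1 | Reagent: β-PEA, EC80 | Compound dosing: 3 µM, single point | Schedule: Dye loading 75 min at 37 °C, then 30 min room temperature | Signal: Calcium fluorescence with Fluo-8 | Evaluation: Percent inhibition of PEA-evoked calcium signal, max/basal emission ratio | Control set: DMSO-only wells and EC80 β-PEA-stimulated wells | Repeats: Singlicate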
OX1R Fluo8 conf – OX1R (HCRTR1) antagonists, confirmation, fluorescence, CHO/OX1R cells, Fluo-8 calcium, orexin A. orexin A calcium Fluo-8 fluorescence. inhibition, % at 5 µM. 38% of 1,100 active. shares compounds with OX1R antag-2; in the data active means inhibition above about 29%
CHO Ca triplic – ATP-evoked calcium inhibition in parental CHO, counter-screen for OX1R antagonist project, cell-based, fluorescence, CHO-K1, triplicate. AID 492965, 2010. shares compounds with OX1R antag-2. inhibition, % at 5.6 µM. 9.3% of 1,100 active. ATP-induced calcium, Fluo-8 fluorescence;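 active means inhibition above a per-plate limit, the mean inhibition of that plate's test compounds plus 3 SD, cut at about 25% in these data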
OX1R HTRF conf – OX1R (HCRTR1) antagonists, confirmation, cell-based, HTRF; shares compounds with OX1R antag-1; OX1R-expressing cells, HTRF antagonist assay; inhibition, % at 6.6 µM; 49% of 1,800 active; AID 492964, 2010; in the data active means inhibition above about 55%;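 further: CHO cells expressing OX1R stimulated with orexin A at about EC80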
CHO-K1 HTRF cnt – signal inhibition in parental CHO-K1 cells, counter-screen for OX1R antagonist project, cell-based, HTRF; shares compounds with OX1R antag-1; HTRF counterscreen; inhibition, % at 6.6 µM; 48% of 1,800 active; in the data active means inhibition above about 17%
Each line names hits and unclear results; the compound was inactive in the other large screens (follow-up assays come after a bar, where shown).

COc1ccccc1C(=O)Nc1ccc2c(c1)CC1(C(=O)N(C)C(=O)N(C)C1=O)C1CCCN21 (configuration not stated)	OX1R antag-1 67 | OX1R Fluo8 conf 43 | CHO Ca triplic inactive | OX1R HTRF conf 90 | CHO-K1 HTRF cnt 20
N#CCCn1cc(C(=O)Nc2ccc(F)cc2)c(-c2ccccc2)n1	none (no result: OX1R antag-1, OX1R antag-2, CHO parental Ca)
NS(=O)(=O)c1ccc(N=Nc2c(O)[nH]c(=S)[nH]c2=O)cc1	OX1R antag-1 77 | OX1R HTRF conf 67 | CHO-K1 HTRF cnt 79
O=C(N=Nc1c(O)[nH]c(=O)[nH]c1=O)C1COc2ccccc2O1 (configuration not stated)	none
O=c1[nH]c(=S)[nH]c(O)c1N=Nc1ccc(S(=O)(=O)N2CCOCC2)cc1	OX1R antag-1 140 | OX1R HTRF conf inactive | CHO-K1 HTRF cnt 65
O=C(c1cc(Br)ccc1Cl)N1CCC2(CC1)OCCO2	OX1R antag-2 45 | OX1R Fluo8 conf inactive | CHO Ca triplic inactive
NP(=O)(Nc1ccccc1)Nc1ccccc1	none (no result: OX1R antag-1, OX1R antag-2, GPR7 antagonist, CHO parental Ca)
O=C(NC1CCCCC1)[C@@H]1CC=C[C@@H]2CCN(Cc3ccccc3)C(=O)[C@@H]21	OX1R antag-1 75 (no result: GPR7 antagonist) | OX1R Fluo8 conf 47 | CHO Ca triplic inactive | OX1R HTRF conf 74 | CHO-K1 HTRF cnt inactive
CC(=O)OC1CCC2(C)C(CCC3C2CC(=O)C2(C)C3CC(N3CC3)C2C(C)=O)C1 (configuration not stated)	none (no result: OX1R antag-1, OX1R antag-2, GPR7 antagonist, CHO parental Ca)
O=C(C[N+]12CCC(CC1)C(O)C2)c1ccc(Br)cc1 (configuration not stated)	none (no result: OX1R antag-1, OX1R antag-2, CHO parental Ca)
CCCCn1c(O)c(C(CC)=NCc2ccc(F)cc2)c(=O)[nH]c1=O	none
O=C(NC1CN2CCC1CC2)c1ccc(-c2ccc([N+](=O)[O-])cc2)o1 (configuration not stated)	OX1R antag-1 84 | OX1R HTRF conf inactive | CHO-K1 HTRF cnt 56
O=c1[nH]c(=S)[nH]c(O)c1N=Nc1ccc2c(c1)OCCO2	OX1R antag-1 146 | OX1R HTRF conf 62 | CHO-K1 HTRF cnt 66
CN1C(=O)C(=Cc2ccc(N3CCOCC3)o2)C(=O)N(C)C1=O	OX1R antag-1 123 | OX1R HTRF conf 65 | CHO-K1 HTRF cnt 90
O=c1[nH]c(=S)[nH]c(O)c1N=Nc1cccc(S(=O)(=O)N2CCOCC2)c1	OX1R antag-1 97 | OX1R HTRF conf 60 | CHO-K1 HTRF cnt 66
O=c1[nH]c(O)c(N=Nc2cccc(S(=O)(=O)N3CCOCC3)c2)c(=O)[nH]1	OX1R antag-1 88 | OX1R HTRF conf 55 | CHO-K1 HTRF cnt 79
O=C(O)c1ccccc1N=Nc1c(O)[nH]c(=O)[nH]c1=O	OX1R antag-1 111 | OX1R HTRF conf inactive | CHO-K1 HTRF cnt 76
O=C1N(c2ccc(Cl)cc2)C(c2cccnc2)N2CCCN12 (configuration not stated)	none
Cn1c(O)c(/C=C/C=Nc2ccccc2)c(=O)n(C)c1=S	TAAR1 ag 41 | OX1R Fluo8 conf 33 | CHO Ca triplic 36
NS(=O)(=O)c1ccc(-c2ccc(C=C3C(=O)NC(=O)NC3=O)o2)cc1	none
Cc1nc2ccsc2c(=O)n1-c1ccccc1Cl	none (no result: GPR7 antagonist)
OCC[n+]1c2ccccc2nc2ccc(N3CCOCC3)cc21	OX1R antag-1 113 | OX1R HTRF conf inactive | CHO-K1 HTRF cnt 76
COc1ccc(N=Nc2c(O)[nH]c(=S)[nH]c2=O)cc1	OX1R antag-1 active | OX1R HTRF conf 63 | CHO-K1 HTRF cnt 100
CCN1CCN(Cc2cc3c(cc2[N+](=O)[O-])OCO3)CC1	none
COc1ccccc1NC(=O)COC(=O)c1cn(C)c2ccccc12	OX1R antag-1 54, OX1R antag-2 47 (no result: GPR7 antagonist) | OX1R Fluo8 conf inactive | CHO Ca triplic inactive | OX1R HTRF conf inactive | CHO-K1 HTRF cnt inactive
Cc1ccccc1N1C(=O)NC(=O)/C(=C\c2cc(Br)c(N3CCOCC3)o2)C1=O	none
CCOP(=O)(Cc1cc(C(C)=O)c(C)o1)OCC	none
CN1CCc2cc(O)cc3c2[C@H]1Cc1ccc(O)c(O)c1-3	none (no result: GPR7 antagonist)
CCC(=NCc1ccco1)c1c(O)n(C)c(=O)n(C)c1=O	none
